From ChEMBL document CHEMBL1123716, “Synthesis and tumor uptake of 5-halo-1-(2'-fluoro-2'-deoxy-beta-D-ribofuranosyl)[2-14C]uracils” (J Med Chem, 1987)

Key:
[1] = Total urine activity excreted at 8 hr was estimated from the measurement of loss of tissue activity; assay type: ADME, tissue-based
[2] = tested on: Mus musculus; assay: Radioactive constituent of 5-fluorouracil in urine at 8 hr time interval after intravenous injection into BDF1 female mice bearing lewis lung tumor; assay type: ADME, organism-based; settings: in vivo
In short: (§1)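 Radiolabeled nucleoside given in normal saline by tail vein, 23–193 kBq per mouse, to female BDF1 mice (18–20 g) carrying transplanted Lewis lung tumor. Urine was collected when the animals were killed. Components were identified by reverse-phase HPLC with UV at 256 nm on urine spiked with reference compounds, matched to liquid scintillation counts of the eluate. Each is reported as a percent of total urine radioactivity.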

[3] = tested on: Mus musculus; assay: Radioactive constituent of uracil in urine at 8 hr time interval after intravenous injection into BDF1 female mice bearing lewis lung tumor; assay type: ADME, organism-based; settings: in vivo; in short: as §1
[4] = tested on: Mus musculus; assay: Radioactive constituent of other in urine at 4 hr time interval after intravenous injection into BDF1 female mice bearing lewis lung tumor; assay type: ADME, organism-based; settings: in vivo; in short: as §1
[5] = tested on: Mus musculus; assay: Tissue distribution in BDF1 female mice bearing an implanted lewis lung tumor after intravenous injection in spleen at 0.25 h.; assay type: ADME, organism-based; settings: in vivo
In short: (§2)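 Female BDF₁ mice (18–20 g) carrying transplanted Lewis lung tumor received 23–193 kBq of the [2-¹⁴C]-labeled nucleoside in normal saline via tail vein. The compound was stored as a dry film and reconstituted just before use. Animals were killed at set times, and tissue ¹⁴C was measured by combustion and liquid scintillation. Values are mean ± SD % injected dose per gram of wet tissue, n = 6.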

[6] = tested on: Mus musculus; assay: Radioactive constituent of 5-fluorouracil in urine at 4 hr time interval after intravenous injection into BDF1 female mice bearing lewis lung tumor; assay type: ADME, organism-based; settings: in vivo; in short: as §1
[7] = tested on: Mus musculus; assay: Tissue distribution in BDF1 female mice bearing an implanted lewis lung tumor after intravenous injection in skin at 2 h; assay type: ADME, organism-based, Skin of body; settings: in vivo; in short: as §2
[8] = Total urine activity excreted at 0.5 hr was estimated from the measurement of loss of tissue activity; assay type: ADME, tissue-based
[9] = tested on: Mus musculus; assay: Radioactive constituent of other in urine at 0.5 hr time interval after intravenous injection into BDF1 female mice bearing lewis lung tumor; assay type: ADME, organism-based; settings: in vivo; in short: as §1
[10] = tested on: Mus musculus; assay: Tissue distribution in BDF1 female mice bearing an implanted lewis lung tumor after intravenous injection in kidney at 0.25 h.; assay type: ADME, organism-based; settings: in vivo
In short: (§3)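 Female BDF1 mice (18–20 g) with implanted Lewis lung tumor received the 2-14C compound by tail vein, 23–193 kBq in normal saline, reconstituted from a dry film just before use. Animals were killed at set times and tissues taken for 14C counting by combustion and liquid scintillation. Values are percent injected dose per gram wet tissue, mean ± standard deviation, six animals.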

[11] = tested on: Mus musculus; assay: Radioactive constituent of 5-fluorouracil in urine at 2 hr time interval after intravenous injection into BDF1 female mice bearing lewis lung tumor; settings: in vivo
[12] = tested on: Mus musculus; assay: Radioactive constituent of uracil in urine at 2 hr time interval after intravenous injection into BDF1 female mice bearing lewis lung tumor; assay type: ADME, organism-based; settings: in vivo; in short: as §1
[13] = tested on: Mus musculus; assay: Radioactive constituent of 5-fluorouracil in urine at 0.5 hr time interval after intravenous injection into BDF1 female mice bearing lewis lung tumor; assay type: ADME, organism-based; settings: in vivo; in short: as §1
[14] = tested on: Mus musculus; assay: Radioactive constituent in urine at 2 hr time interval after intravenous injection into BDF1 female mice bearing lewis lung tumor; assay type: ADME, organism-based; settings: in vivo; in short: as §1
[15] = tested on: Mus musculus; assay: Tissue distribution in BDF1 female mice bearing an implanted lewis lung tumor after intravenous injection in stomach at 0.5 h.; assay type: ADME, organism-based; settings: in vivo; in short: as §2
[16] = Total urine activity excreted at 4 hr was estimated from the measurement of loss of tissue activity; assay type: ADME, tissue-based
[17] = tested on: Mus musculus; assay: Radioactive constituent of uracil in urine at 4 hr time interval after intravenous injection into BDF1 female mice bearing lewis lung tumor; assay type: ADME, organism-based; settings: in vivo; in short: as §1
[18] = tested on: Mus musculus; assay: Radioactive constituent in urine at 4 hr time interval after intravenous injection into BDF1 female mice bearing lewis lung tumor; assay type: ADME, organism-based; settings: in vivo; in short: as §1
[19] = tested on: Mus musculus; assay: Radioactive constituent of uracil in urine at 0.5 hr time interval after intravenous injection into BDF1 female mice bearing lewis lung tumor; assay type: ADME, organism-based; settings: in vivo; in short: as §1
[20] = tested on: Mus musculus; assay: Radioactive constituent in urine at 0.5 hr time interval after intravenous injection into BDF1 female mice bearing lewis lung tumor; assay type: ADME, organism-based; settings: in vivo; in short: as §1
[21] = tested on: Mus musculus; assay: Tissue distribution in BDF1 female mice bearing an implanted lewis lung tumor after intravenous injection in stomach at 0.25 h.; assay type: ADME, organism-based; settings: in vivo; in short: as §2
[22] = tested on: Mus musculus; assay: Radioactive constituent in urine at 8 hr time interval after intravenous injection into BDF1 female mice bearing lewis lung tumor; assay type: ADME, organism-based; settings: in vivo; in short: as §1
[23] = tested on: Mus musculus; assay: Radioactive constituent of other in urine at 2 hr time interval after intravenous injection into BDF1 female mice bearing lewis lung tumor; assay type: ADME, organism-based; settings: in vivo; in short: as §1
[24] = tested on: Mus musculus; assay: Tissue distribution in BDF1 female mice bearing an implanted lewis lung tumor after intravenous injection in skin at 0.25 h.; assay type: ADME, organism-based, Skin of body; settings: in vivo; in short: as §2
[25] = tested on: Mus musculus; assay: Tissue distribution in BDF1 female mice bearing an implanted lewis lung tumor after intravenous injection in bone at 0.25 h; assay type: ADME, organism-based; settings: in vivo; in short: as §3
[26] = tested on: Mus musculus; assay: Tissue distribution in BDF1 female mice bearing an implanted lewis lung tumor after intravenous injection in skin at 0.25 h; assay type: ADME, organism-based, Skin of body; settings: in vivo; in short: as §2
[27] = tested on: Mus musculus; assay: Tissue distribution in BDF1 female mice bearing an implanted lewis lung tumor after intravenous injection in skin at 2 h.; assay type: ADME, organism-based, Skin of body; settings: in vivo; in short: as §2
[28] = tested on: Mus musculus; assay: Tissue distribution in BDF1 female mice bearing an implanted lewis lung tumor after intravenous injection in kidney at 0.25 h; assay type: ADME, organism-based; settings: in vivo; in short: as §3
[29] = tested on: Mus musculus; assay: Tissue distribution in BDF1 female mice bearing an implanted lewis lung tumor after intravenous injection in muscle at 0.25 h; assay type: ADME, organism-based; settings: in vivo; in short: as §2

O=c1[nH]c(=O)n([C@H]2O[C@@H](CO)[C@H](O)[C@H]2F)cc1F
Total urine activity [1]: 0.2% | Total radioactivity [2]: 4.5% | Total radioactivity [3]: 4.5% | Total radioactivity [4]: 23% | Tissue distribution [5]: 8.72 | Total radioactivity [6]: 16.3% | Tissue distribution [7]: 0.06 | Total urine activity [8]: 68% | Total radioactivity [9]: 5% | Tissue distribution [10]: 47.4 | Total radioactivity [11]: 2.8% | Total radioactivity [12]: 3.3% | Total radioactivity [13]: 2.1% | Total radioactivity [14]: 88.5% | Tissue distribution [15]: 0.96 | Total urine activity [16]: 0.8% | Total radioactivity [17]: 7.3% | Total radioactivity [18]: 63.4% | Total radioactivity [19]: 1.4% | Total radioactivity [20]: 90.7% | Tissue distribution [21]: 2.18 | Total radioactivity [22]: 52.4% | Total radioactivity [23]: 5.4% | Tissue distribution [24]: 3.3

O=c1[nH]c(=O)n([C@H]2O[C@@H](CO)[C@H](O)[C@H]2F)cc1Cl
Tissue distribution [25]: 0.77 | Tissue distribution [26]: 2.24 | Tissue distribution [27]: 0.13 | Tissue distribution [28]: 36.2 | Tissue distribution [29]: 1.48
